≈ marks a conversion by molar mass, not a printed value.
Key:
[1] = Solubility of the compound in 5% DMA and 95% buffer at pH 7 at 1.5 mg sonicated for 45 mins followed by centrifugation for 45 mins by UV/Vis spectroscopy; type: physicochemical
In short: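 For buffers with 5% or less DMA, a 50 mM stock of compound in DMA is diluted 20–100 times into pH 7.0 buffer. It is then sonicated for 45 min and centrifuged at 1400g for 45 min. Supernatant is quantified by UV/vis at 340 nm, with ε of 41500 (DC1–SR₂ compounds) or 34500 M⁻¹ cm⁻¹ (phosphate prodrugs).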

[2] = Cytotoxicity against human NAMALWA cells assessed as cell survival after 72 hrs by clonogenic assay; type: functional, cell-based; conditions: NAMALVA
In short: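 Cells were kept in RPMI 1640 with 10% heat-inactivated FBS at 37 °C and 6% CO₂. They were plated at 1000–5000 cells/well and exposed to 0–3 nM test agent for 72 h. Medium was then replaced and colonies grew for 7–10 days in total after plating. Colonies were fixed and stained with 0.2% crystal violet in 10% formalin/PBS, then counted. Surviving fraction = colonies in treated wells / colonies in control wells; IC₅₀ was taken from this.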

Ramos = test: Cytotoxicity against human Ramos cells assessed as cell survival after 72 hrs in presence of bovine alkaline phosphatase by clonogenic assay; type: functional, cell-based
In short: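 Clonogenic assay: cells in RPMI 1640 with 10% heat-inactivated FBS were plated at 1000–5000 cells/well. Test agent (0–3 nM) was combined with alkaline phosphatase from bovine liver, and cells were exposed for 72 h. Colonies then grew for 7–10 days after plating and were stained with 0.2% crystal violet in 10% formalin/PBS. Surviving fraction is relative to untreated control wells.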

[3] = Prodrug activation assessed as enzyme-mediated compound dephosphorylation in presence of bovine liver alkaline phosphatase P7034 at pH 7.4 by HPLC; conditions: cattle, isolated protein
[4] = Prodrug activation assessed as enzyme-mediated compound dephosphorylation in presence of canine intestine alkaline phosphatase P8639 at pH 7.4 by HPLC; conditions: dog, isolated protein
[5] = Prodrug activation assessed as enzyme-mediated compound dephosphorylation in presence of porcine intestine mucosa alkaline phosphatase P4002 at pH 7.4 by HPLC; conditions: pig, isolated protein
[6] = Solubility in water at 1.5 mg sonicated for 45 mins followed by centrifugation for 45 mins by UV/Vis spectroscopy; type: physicochemical; conditions: 0.75 h
In short: (§1)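 Solid compound (~1.5 mg) in the stated solvent was sonicated 45 min, then centrifuged at 1400g for 45 min. The supernatant concentration was read by UV/vis at 340 nm, using ε = 41500 M⁻¹ cm⁻¹ for the free phenols and 34500 M⁻¹ cm⁻¹ for the phosphate prodrugs (pH 7.0 values).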

[7] = Solubility in ethyl acetate at 1.5 mg sonicated for 45 mins followed by centrifugation for 45 mins by UV/Vis spectroscopy; type: physicochemical; conditions: 0.75 h; in short: as §1
[8] = Solubility in chloroform at 1.5 mg sonicated for 45 mins followed by centrifugation for 45 mins by UV/Vis spectroscopy; type: physicochemical; conditions: 0.75 h; in short: as §1
[9] = Solubility in dichloromethane at 1.5 mg sonicated for 45 mins followed by centrifugation for 45 mins by UV/Vis spectroscopy; type: physicochemical; conditions: 0.75 h
[10] = Solubility in DMSO at 1.5 mg sonicated for 45 mins followed by centrifugation for 45 mins by UV/Vis spectroscopy; type: physicochemical; conditions: 0.75 h; in short: as §1
[11] = Solubility in water containing 5% acetone at 1.5 mg sonicated for 45 mins followed by centrifugation for 45 mins by UV/Vis spectroscopy; type: physicochemical; conditions: 0.75 h
[12] = Solubility in water containing 5% DMF at 1.5 mg sonicated for 45 mins followed by centrifugation for 45 mins by UV/Vis spectroscopy; type: physicochemical; conditions: 0.75 h
[13] = Stability of the compound in 5 % DMA assessed as cyclopropyl ring formation incubated for 1 yr at room temperature at pH 7 by HPLC analysis; type: physicochemical; conditions: buffer, pH 7, 8766 h
In short: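 Phosphate prodrug is stored for one year at room temperature in phosphate buffer containing 5% DMA at pH ~7. Conversion to the ring-closed cyclopropyl form is monitored by HPLC.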

[14] = Prodrug activation assessed as enzyme-mediated compound dephosphorylation in presence of bovine semen prostatic acid phosphatase P3147 at pH 7.4 by HPLC; conditions: cattle, isolated protein
[15] = Prodrug conversion assessed as 1 - [ S ] - ( Ch l o r ome t h y l ) - 5 - h y d r o x y - 3 - { { 5 - [ 5 - ( 3 -methyldithiopropionyl)indol-2-yl-carbonyl amino]indole-2-yl}- carbonyl}-1,2-dihydro-3H-benz[e]indole formation in presence of bovine liver alkaline phosphatase at pH 7.4; type: physicochemical; conditions: cattle, isolated protein
[16] = Prodrug conversion assessed as 1 - [ S ] - ( Ch l o r ome t h y l ) - 5 - h y d r o x y - 3 - { { 5 - [ 5 - ( 3 -methyldithiopropionyl)indol-2-yl-carbonyl amino]indole-2-yl}- carbonyl}-1,2-dihydro-3H-benz[e]indole formation in presence of rabbit intestine alkaline phosphatase at pH 7.4; type: physicochemical; conditions: in vitro
[17] = Prodrug conversion assessed as 1 - [ S ] - ( Ch l o r ome t h y l ) - 5 - h y d r o x y - 3 - { { 5 - [ 5 - ( 3 -methyldithiopropionyl)indol-2-yl-carbonyl amino]indole-2-yl}- carbonyl}-1,2-dihydro-3H-benz[e]indole formation in presence of porcine mucosa alkaline phosphatase at pH 7.4; type: physicochemical; conditions: pig, isolated protein
[18] = Prodrug conversion assessed as 1-[S]-(Chloromethyl)-5-hydroxy-3-{{5-[5-(4-methyldithio-3,3- dimethyl butyryl)indol-2-yl-carbonyl amino]indole-2-yl}carbonyl}- 1,2-dihydro-3H-benz[e]indole formation in presence of bovine liver alkaline phosphatase at pH 7.4; type: physicochemical; conditions: cattle, isolated protein
[19] = Prodrug conversion assessed as 1-[S]-(Chloromethyl)-5-hydroxy-3-{{5-[5-(4-methyldithio-3,3- dimethyl butyryl)indol-2-yl-carbonyl amino]indole-2-yl}carbonyl}- 1,2-dihydro-3H-benz[e]indole formation in presence of bovine kidney alkaline phosphatase at pH 7.4; type: physicochemical; conditions: cattle, isolated protein
[20] = Prodrug conversion assessed as 1-[S]-(Chloromethyl)-5-hydroxy-3-{{5-[5-(4-methyldithio-3,3- dimethyl butyryl)indol-2-yl-carbonyl amino]indole-2-yl}carbonyl}- 1,2-dihydro-3H-benz[e]indole formation in presence of rabbit intestine alkaline phosphatase at pH 7.4; type: physicochemical; conditions: in vitro

solubility at 0.75 h [1] [µM]	Drug metabolism [3]	Drug metabolism [4]	Drug metabolism [5]	solubility [6]	solubility [7]	solubility [8]	solubility [9]	solubility [10]	solubility [11]	solubility [12]	Drug degradation [13] [%]	Drug metabolism [14]	Drug metabolism [15]	SMILES	IC50 [2] [nM]	IC50 (Ramos) [nM]	other results
3000 (≈ 2290 µg/mL)	Active	Active	Active	Insoluble	Insoluble	Insoluble	Insoluble	soluble	soluble	soluble	3	Active	Active	CSSCCC(=O)Nc1ccc2[nH]c(C(=O)Nc3ccc4[nH]c(C(=O)N5C[C@@H](CCl)c6c5cc(OP(=O)(O)O)c5ccccc65)cc4c3)cc2c1	2.9	0.08	Drug metabolism [16]: Active; Drug metabolism [17]: Active
2900 (≈ 2340 µg/mL)	Active	Active	Active	Insoluble	Insoluble	Insoluble	Insoluble	soluble	soluble	soluble	3	Active	Active	CSSC(C)(C)CCC(=O)Nc1ccc2[nH]c(C(=O)Nc3ccc4[nH]c(C(=O)N5C[C@@H](CCl)c6c5cc(OP(=O)(O)O)c5ccccc65)cc4c3)cc2c1	2.8	0.09	Drug metabolism [18]: Active; Drug metabolism [19]: Active; Drug metabolism [20]: Active
